Laboratory results as given in ChEMBL document CHEMBL5030531, “Synthetic Glycolipids as Molecular Vaccine Adjuvants: Mechanism of Action in Human Cells and In Vivo Activity” (J Med Chem, 2021).
Active and inactive are the calls of the source. The rule behind the calls is not given here.

Key:
[1] = molecular target: Toll-like receptor 2 (Homo sapiens) (UniProt O60603); experiment: Agonist activity human TLR2 in PAM2CSK4 stimulated HEK-Blue hTLR2 cells at 0.1 to 25 uM incubated for 18 hrs by QUANTI-blue assay; type: cell-based; details: dose 0.1-25 µM
Procedure, shortened: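 HEK-Blue hTLR2 cells exposed 18 h to compound (0.1–25 μM); SEAP in supernatant by QUANTI-Blue at OD 630 nm. Values normalized to PAM2CSK4 (10 ng/mL, 18 h) and expressed as mean percentage of three independent experiments.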

[2] = molecular target: T1, Toll-like receptor 4/MD-2 (Homo sapiens) (UniProt O00206+Q9Y6Y9); experiment: Binding affinity to NTA sensor chip immobilized recombinant human TLR4/MD2 assessed as dissociation rate kinetics by surface plasmon resonance analysis; type: protein-complex assay; details: filed as agonist
Procedure, shortened: (§1)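 Recombinant human TLR4/MD2 complex (20 μg/mL in 10 mM sodium acetate pH 4.0) amine-coupled to NTA chip after NiCl2 and EDC/NHS activation, ethanolamine-blocked. Analytes sonicated 15 min and diluted in PBS-P+ with 5% DMSO, injected over the series 4.34–69.50 μM or 5.34–85.50 μM. Regeneration 50 mM NaOH. Kinetics fitted to 1:1 model after solvent correction.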

[3] = molecular target: Nuclear factor NF-kappa-B complex (Homo sapiens) (UniProt Q00653+P19838+Q04206); experiment: Activation of NF-kappaB in LPS-stimulated HEK-Blue hTLR4 cells assessed as increase in release of SEAP reporter protein level incubated for 18 hrs by QUANTI-blue assay; type: cell-based; details: filed as activator
Procedure, shortened: (§2)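 HEK-Blue hTLR4 cells (HEK293 with CD14, TLR4, MD-2 and NF-κB/AP-1-driven SEAP) in DMEM/10% FBS, seeded overnight (37 °C, 5% CO2), washed, then exposed to compound 0.1–25 μM in fresh medium for 18 h. SEAP in supernatant read with QUANTI-Blue substrate (0.5–4 h, RT) at OD 630 nm. Normalized to 100 ng/mL S. minnesota smooth LPS; mean percentage of three independent experiments.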

[4] = test system: Macrophage; experiment: Induction of IL-1beta production in human THP-1 derived macrophages assessed as secretion of IL-1beta mature form in supernatant at 20 uM measured up to 18 hrs by ELISA; type: functional, tissue-based; details: time hrs <=18
Procedure, shortened: (§3)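 Differentiated THP-1 macrophages treated with compound at 20 μM (S-LPS, R-LPS 100 ng/mL; MPLA 1 μg/mL) for 3, 6 and 18 h. IL-1β measured by ELISA in both cell lysates and supernatants; n = 3, one-way ANOVA versus untreated.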

[5] = test system: Macrophage; experiment: Activation of TRIF dependent pathway in human THP-1 derived macrophages assessed as increase in IFNbeta mRNA expression measured 2 hrs post treatment by real-time PCR; details: filed as activator
[6] = test system: HEK-Blue hTLR4; experiment: Activation of AP-1 in LPS-stimulated HEK-Blue hTLR4 cells assessed as increase in release of SEAP reporter protein level incubated for 18 hrs by QUANTI-blue assay; type: cell-based; details: Homo sapiens, filed as activator; procedure, shortened: as §2
[7] = test system: Macrophage; experiment: Activation of TRIF dependent pathway in human THP-1 derived macrophages assessed as increase in IRF3 phosphorylation at 10 uM measured up to 3 hrs by immunoblotting analysis; type: tissue-based; details: filed as activator, time hrs <=3
Procedure, shortened: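 Differentiated THP-1 macrophages exposed to compound at 10 μM, alongside S-LPS and R-LPS (100 ng/mL each) and MPLA (1 μg/mL), and collected over a time course. Lysates were immunoblotted for phospho-IRF3 (Ser386) with β-actin as loading control and detected by chemiluminescence.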

[8] = test system: Mus musculus; experiment: Immuno-adjuvant activity in C57BL/6 mouse assessed as increase in levels of anti-ova total IgG in sera at 10 ug administered subcutaneously in presence of ovalbumin and measured 21 days post immunization by ELISA; type: functional, organism-based; details: dose 10.0 µg, time 21.0 day
Procedure, shortened: (§4)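 Female C57BL/6 mice (n = 8) given 50 μL s.c. in the flank of 500 μg endotoxin-depleted OVA mixed with 10 μg adjuvant in PBS. Booster on opposite flank day 22; OVA-only control group. Tail-vein sera taken days 21 and 41, serially diluted 1:100–1:12 800 and assayed by ELISA on OVA-coated plates (4 μg/mL). Detection with HRP anti-mouse IgG, TMB, A450.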

[9] = test system: Macrophage; experiment: Induction of IL-1beta production in human THP-1 derived macrophages assessed as accumulation of IL-1beta precursor in cell lysates at 20 uM measured up to 18 hrs by ELISA; type: functional, subcellular; details: time hrs <=18; procedure, shortened: as §3
[10] = test system: Macrophage; experiment: Activation of TRIF dependent pathway in human THP-1 derived macrophages assessed as increase in IFNbeta mRNA expression by measuring fold increase measured 2 hrs post treatment by real-time PCR relative to control; details: filed as activator
[11] = molecular target: Toll-like receptor 4 (Homo sapiens) (UniProt O00206); experiment: Antagonist activity at human TLR4 in LPS-stimulated HEK-Blue hTLR4 cells assessed as inhibition of LPS-induced SEAP production at 0.1 to 25 uM incubated for 18 hrs by QUANTI-blue assay; details: dose 0.1-25 µM
[12] = molecular target: Myeloid differentiation primary response protein MyD88 (Homo sapiens) (UniProt Q99836); experiment: Activation of MyD88 dependent pathway in human THP-1 derived macrophages assessed as increase in NF-kappaB p65 phosphorylation at 10 uM measured after 1 hr by immunoblotting analysis; type: tissue-based; details: Macrophage, filed as activator
Procedure, shortened: (§5)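 PMA-differentiated THP-1 macrophages treated with compound at 10 μM (S-LPS 100 ng/mL, MPLA 1 μg/mL as references) and harvested at set times. RIPA lysates with protease/phosphatase inhibitors separated by SDS-PAGE, transferred to PVDF and probed for phospho-p65 (Ser536) and phospho-p38 (Thr180/Tyr182) with β-actin as loading control. Detection by chemiluminescence, densitometry; representative of at least two experiments.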

[13] = test system: Macrophage; experiment: Inhibition of IL-1beta release in human THP-1 derived macrophages pretreated with NLRP3 inhibitor MCC950 for 1 hr followed by compound addition and measured after 6 hrs by ELISA and immunoblotting analysis; type: functional, tissue-based
Procedure, shortened: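 Differentiated THP-1 macrophages preincubated 1 h with MCC950 at 0.01, 0.1, 1 and 10 μM. Cells were then stimulated 6 h with compound at 20 μM or with S-LPS at 100 ng/mL. Secreted IL-1β measured by ELISA and by immunoblot of supernatants.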

[14] = molecular target: Myeloid differentiation primary response protein MyD88 (Homo sapiens) (UniProt Q99836); experiment: Activation of MyD88 dependent pathway in human THP-1 derived macrophages assessed as increase in IL-6 secretion at 10 to 25 uM measured after 18 hrs by ELISA; details: Macrophage, filed as activator, dose 10-25 µM
Procedure, shortened: (§6)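 THP-1 cells differentiated with PMA 25 ng/mL for 72 h, then rested 24 h in fresh medium before stimulation with compound (range 0.1–1 to 10–25 μM) in RPMI/10% FBS for 18 h. S-LPS and MPLA used as references. TNFα, IL-1β, IL-6 in supernatants quantified by sandwich ELISA at 450 nm (570 nm correction).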

[15] = molecular target: NACHT, LRR and PYD domains-containing protein 3 (Homo sapiens) (UniProt Q96P20); experiment: Activation of NLRP3 inflammasome in human THP-1 derived macrophages assessed as increase in IL-1beta maturation and release at 20 uM measured after 6 hrs by ELISA; type: tissue-based; details: Macrophage, filed as activator
Procedure, shortened: (§7)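 After 6 h of compound at 20 μM, differentiated THP-1 macrophage lysates were immunoblotted for pro-caspase-1 and pro-IL-1β. Methanol/chloroform-precipitated supernatants were probed for cleaved caspase-1 and cleaved IL-1β (Asp116), with chemiluminescent detection. Released IL-1β was also measured by ELISA.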

[16] = test system: Macrophage; experiment: Activation of TRIF dependent pathway in human THP-1 derived macrophages assessed as increase in RSAD2 expression measured after 6 hrs; type: tissue-based; details: filed as activator
Procedure, shortened: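 RSAD2 mRNA in differentiated THP-1 macrophages after compound at 10 μM, measured by RT-qPCR (annealing 60 °C) with β-actin housekeeping gene. Expressed as ΔΔCt fold change versus untreated cells; n = 3, Wilcoxon test.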

[17] = Toxicity in C57BL/6 […] assessed as state of alertness at 10 ug observed daily for 7 days; details: mouse, in vivo, 168 h; dose 10 µg, time 7 day
Procedure, shortened: (§8)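 Six-week-old female C57BL/6 mice were injected subcutaneously in the flank with 10 μg adjuvant in 50 μL PBS. Mice were monitored and weighed daily for 7 days, with injection-site response and alertness noted. Group size is n = 3 per treatment in the methods and n = 4 in the figure legend.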

[18] = molecular target: T1, Toll-like receptor 4/MD-2 (Homo sapiens); experiment: Binding affinity to NTA sensor chip immobilized recombinant human TLR4/MD2 assessed as maximum response by surface plasmon resonance analysis; type: protein-complex assay; details: filed as agonist; procedure, shortened: as §1
[19] = Toxicity in C57BL/6 […] assessed as local response at injection site at 10 ug observed daily for 7 days; details: mouse, in vivo, 168 h; dose 10 µg, time 7 day; procedure, shortened: as §8
[20] = molecular target: T1, Toll-like receptor 4/MD-2 (Homo sapiens); experiment: Binding affinity to NTA sensor chip immobilized recombinant human TLR4/MD2 assessed as association rate constant by surface plasmon resonance analysis; type: protein-complex assay; details: filed as agonist; procedure, shortened: as §1
[21] = test system: Macrophage; experiment: Activation of TRIF dependent pathway in human THP-1 derived macrophages assessed as STAT1 phosphorylation at 10 uM pretreated with anti-IFNAR2 antibody for 1 hr followed by compound addition and measured after 3 hrs by immunoblotting analysis; details: filed as activator
[22] = molecular target: Myeloid differentiation primary response protein MyD88 (Homo sapiens) (UniProt Q99836); experiment: Activation of MyD88 dependent pathway in human THP-1 derived macrophages assessed as increase in IL-1 beta secretion at 10 to 25 uM measured after 18 hrs by ELISA; details: Macrophage, filed as activator, dose 10-25 µM; procedure, shortened: as §6
[23] = molecular target: Myeloid differentiation primary response protein MyD88 (Homo sapiens) (UniProt Q99836); experiment: Activation of MyD88 dependent pathway in human THP-1 derived macrophages assessed as increase in MAPK p38 phosphorylation at 10 uM measured after 1 hr by immunoblotting analysis; type: tissue-based; details: Macrophage, filed as activator; procedure, shortened: as §5
[24] = test system: Mus musculus; experiment: Immuno-adjuvant activity in C57BL/6 mouse assessed as increase in levels of anti-ova total IgG in sera at 10 ug administered subcutaneously on day 1 and as booster dose on day 22 in presence of ovalbumin and […] by ELISA; type: functional, organism-based; details: dose 10.0 µg; procedure, shortened: as §4
[25] = Toxicity in C57BL/6 […] assessed as effect on body weight at 10 ug measured daily for 7 days; details: mouse, in vivo, 168 h; dose 10 µg, time 7 day; procedure, shortened: as §8
[26] = molecular target: NACHT, LRR and PYD domains-containing protein 3 (Homo sapiens) (UniProt Q96P20); experiment: Activation of NLRP3 inflammasome in human THP-1 derived macrophages assessed as increase in caspase-1 cleavage at 20 uM by immunoblotting analysis; type: tissue-based; details: Macrophage, filed as activator; procedure, shortened: as §7
[27] = molecular target: Myeloid differentiation primary response protein MyD88 (Homo sapiens) (UniProt Q99836); experiment: Activation of MyD88 dependent pathway in human THP-1 derived macrophages assessed as increase in TNF alpha secretion at 10 to 25 uM measured after 18 hrs by ELISA; details: Macrophage, filed as activator, dose 10-25 µM; procedure, shortened: as §6
[28] = molecular target: Toll-like receptor 4 (Homo sapiens) (UniProt O00206); experiment: Activation of human TLR4 in IL-1beta stimulated HEK-Blue Null cells assessed as NF-kappaB activation at 0.1 to 25 uM incubated for 18 hrs by QUANTI- blue assay; type: tissue-based; details: dose 0.1-25 µM
Procedure, shortened: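 HEK-Blue Null cells, which carry the SEAP reporter but lack LPS receptors, were given compound (0.1–25 μM) for 18 h. SEAP was read by QUANTI-Blue at OD 630 nm and normalized to 100 ng/mL human IL-1β as positive control. Results are the mean percentage of three independent experiments.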

Myeloid differentiation primary response protein MyD88 (Homo sapiens), sequence (Q99836 whole entry): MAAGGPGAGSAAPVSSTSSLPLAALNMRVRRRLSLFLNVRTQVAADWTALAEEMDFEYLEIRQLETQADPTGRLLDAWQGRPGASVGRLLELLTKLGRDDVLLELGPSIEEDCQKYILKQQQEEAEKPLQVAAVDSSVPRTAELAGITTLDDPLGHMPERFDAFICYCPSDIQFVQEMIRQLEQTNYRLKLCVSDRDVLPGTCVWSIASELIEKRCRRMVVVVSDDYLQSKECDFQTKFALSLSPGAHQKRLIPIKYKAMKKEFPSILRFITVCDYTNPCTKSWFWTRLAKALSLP
Toll-like receptor 4 (Homo sapiens), sequence (O00206 whole entry): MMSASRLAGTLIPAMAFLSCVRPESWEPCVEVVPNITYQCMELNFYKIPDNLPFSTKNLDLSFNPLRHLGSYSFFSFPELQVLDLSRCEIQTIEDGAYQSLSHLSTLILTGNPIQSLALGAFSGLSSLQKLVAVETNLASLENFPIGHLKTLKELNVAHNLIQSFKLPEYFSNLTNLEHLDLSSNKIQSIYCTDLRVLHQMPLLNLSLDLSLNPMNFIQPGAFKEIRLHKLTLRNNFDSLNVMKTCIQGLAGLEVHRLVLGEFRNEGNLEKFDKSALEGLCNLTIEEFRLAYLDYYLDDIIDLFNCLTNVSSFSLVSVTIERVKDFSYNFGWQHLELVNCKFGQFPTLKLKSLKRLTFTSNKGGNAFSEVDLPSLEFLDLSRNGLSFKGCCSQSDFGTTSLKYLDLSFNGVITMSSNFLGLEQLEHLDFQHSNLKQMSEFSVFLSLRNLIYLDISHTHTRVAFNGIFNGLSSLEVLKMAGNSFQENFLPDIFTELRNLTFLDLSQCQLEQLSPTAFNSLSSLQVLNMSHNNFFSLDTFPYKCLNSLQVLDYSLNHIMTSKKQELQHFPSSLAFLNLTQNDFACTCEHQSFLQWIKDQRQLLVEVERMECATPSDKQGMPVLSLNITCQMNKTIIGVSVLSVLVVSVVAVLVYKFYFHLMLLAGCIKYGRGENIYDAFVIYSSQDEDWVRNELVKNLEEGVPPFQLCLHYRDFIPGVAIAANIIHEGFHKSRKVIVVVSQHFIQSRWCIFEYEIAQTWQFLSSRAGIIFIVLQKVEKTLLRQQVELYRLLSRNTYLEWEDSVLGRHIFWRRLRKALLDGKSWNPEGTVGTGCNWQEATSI
NACHT, LRR and PYD domains-containing protein 3 (Homo sapiens), sequence (Q96P20 whole entry, the tested form may be a part): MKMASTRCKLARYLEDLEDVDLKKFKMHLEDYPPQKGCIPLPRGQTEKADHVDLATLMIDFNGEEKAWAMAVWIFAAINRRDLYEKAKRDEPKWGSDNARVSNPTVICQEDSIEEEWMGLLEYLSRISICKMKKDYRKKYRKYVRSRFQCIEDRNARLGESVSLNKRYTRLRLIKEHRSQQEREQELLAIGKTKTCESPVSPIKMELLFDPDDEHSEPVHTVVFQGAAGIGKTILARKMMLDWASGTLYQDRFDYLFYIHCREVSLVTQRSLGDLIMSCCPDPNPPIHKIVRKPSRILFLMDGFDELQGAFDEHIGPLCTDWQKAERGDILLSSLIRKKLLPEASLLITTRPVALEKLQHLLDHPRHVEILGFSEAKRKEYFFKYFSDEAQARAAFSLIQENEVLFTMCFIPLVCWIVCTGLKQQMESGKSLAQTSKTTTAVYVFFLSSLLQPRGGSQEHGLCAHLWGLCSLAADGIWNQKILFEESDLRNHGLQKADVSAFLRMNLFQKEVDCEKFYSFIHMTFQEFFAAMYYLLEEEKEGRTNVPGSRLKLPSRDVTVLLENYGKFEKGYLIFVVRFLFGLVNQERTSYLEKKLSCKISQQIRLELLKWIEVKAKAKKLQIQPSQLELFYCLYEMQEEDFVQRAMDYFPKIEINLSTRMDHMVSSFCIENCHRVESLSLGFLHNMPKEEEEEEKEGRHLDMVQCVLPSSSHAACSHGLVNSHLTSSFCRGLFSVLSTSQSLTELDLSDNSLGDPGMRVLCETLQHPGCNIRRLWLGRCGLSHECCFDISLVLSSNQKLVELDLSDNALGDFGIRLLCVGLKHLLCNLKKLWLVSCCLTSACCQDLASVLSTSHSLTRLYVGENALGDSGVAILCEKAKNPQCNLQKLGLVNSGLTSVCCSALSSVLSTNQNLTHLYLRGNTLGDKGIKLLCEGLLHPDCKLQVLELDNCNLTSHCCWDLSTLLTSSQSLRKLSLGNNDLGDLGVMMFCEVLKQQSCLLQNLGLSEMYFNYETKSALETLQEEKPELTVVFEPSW
Nuclear factor NF-kappa-B complex (Homo sapiens), sequence (P19838 whole entry, looked up): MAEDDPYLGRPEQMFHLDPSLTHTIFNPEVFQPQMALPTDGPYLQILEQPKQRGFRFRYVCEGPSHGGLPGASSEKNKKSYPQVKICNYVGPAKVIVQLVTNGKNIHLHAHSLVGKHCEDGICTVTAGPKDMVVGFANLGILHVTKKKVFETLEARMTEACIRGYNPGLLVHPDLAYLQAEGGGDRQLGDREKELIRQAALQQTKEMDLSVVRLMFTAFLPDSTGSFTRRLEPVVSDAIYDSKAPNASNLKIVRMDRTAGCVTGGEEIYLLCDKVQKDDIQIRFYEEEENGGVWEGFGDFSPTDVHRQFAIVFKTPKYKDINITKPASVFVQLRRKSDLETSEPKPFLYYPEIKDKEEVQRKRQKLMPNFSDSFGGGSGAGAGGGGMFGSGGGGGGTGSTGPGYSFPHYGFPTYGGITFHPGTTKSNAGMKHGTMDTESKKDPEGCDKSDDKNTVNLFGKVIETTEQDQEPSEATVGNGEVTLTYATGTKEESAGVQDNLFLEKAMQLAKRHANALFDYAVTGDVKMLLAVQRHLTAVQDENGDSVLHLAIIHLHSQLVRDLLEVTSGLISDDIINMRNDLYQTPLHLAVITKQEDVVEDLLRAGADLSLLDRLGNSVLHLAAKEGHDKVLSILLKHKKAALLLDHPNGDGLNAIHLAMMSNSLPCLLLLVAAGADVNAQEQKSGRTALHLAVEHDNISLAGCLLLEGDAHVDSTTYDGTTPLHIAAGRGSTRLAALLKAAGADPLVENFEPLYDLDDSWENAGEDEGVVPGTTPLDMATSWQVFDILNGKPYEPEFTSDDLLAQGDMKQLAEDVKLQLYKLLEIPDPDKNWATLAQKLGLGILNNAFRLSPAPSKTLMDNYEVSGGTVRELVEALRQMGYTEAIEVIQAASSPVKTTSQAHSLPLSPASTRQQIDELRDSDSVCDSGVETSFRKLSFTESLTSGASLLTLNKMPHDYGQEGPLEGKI
Nuclear factor NF-kappa-B complex (Homo sapiens), sequence (Q00653 whole entry, looked up): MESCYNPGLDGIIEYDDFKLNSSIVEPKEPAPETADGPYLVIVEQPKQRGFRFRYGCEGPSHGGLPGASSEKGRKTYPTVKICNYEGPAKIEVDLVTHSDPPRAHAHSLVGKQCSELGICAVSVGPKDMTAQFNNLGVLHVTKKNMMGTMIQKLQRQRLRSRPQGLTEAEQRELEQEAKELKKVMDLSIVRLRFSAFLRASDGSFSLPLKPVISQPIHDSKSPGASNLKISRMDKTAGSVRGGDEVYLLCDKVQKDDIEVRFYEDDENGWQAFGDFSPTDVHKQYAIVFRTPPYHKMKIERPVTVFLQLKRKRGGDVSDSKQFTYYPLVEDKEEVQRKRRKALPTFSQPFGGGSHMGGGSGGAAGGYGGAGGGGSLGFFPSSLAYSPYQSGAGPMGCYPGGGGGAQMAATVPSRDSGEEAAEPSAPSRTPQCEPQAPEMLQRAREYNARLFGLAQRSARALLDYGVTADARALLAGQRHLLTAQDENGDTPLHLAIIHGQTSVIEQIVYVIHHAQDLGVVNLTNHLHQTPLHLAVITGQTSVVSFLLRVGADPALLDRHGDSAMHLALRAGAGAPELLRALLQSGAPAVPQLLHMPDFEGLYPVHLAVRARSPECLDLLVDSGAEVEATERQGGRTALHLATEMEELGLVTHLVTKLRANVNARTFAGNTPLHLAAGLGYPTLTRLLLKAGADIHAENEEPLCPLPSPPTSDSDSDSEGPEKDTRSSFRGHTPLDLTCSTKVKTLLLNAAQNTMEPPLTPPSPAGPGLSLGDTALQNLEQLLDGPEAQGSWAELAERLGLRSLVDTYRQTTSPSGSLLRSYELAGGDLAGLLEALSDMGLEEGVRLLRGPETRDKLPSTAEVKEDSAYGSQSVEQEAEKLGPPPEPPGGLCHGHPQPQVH
Nuclear factor NF-kappa-B complex (Homo sapiens), sequence (Q04206 whole entry, looked up): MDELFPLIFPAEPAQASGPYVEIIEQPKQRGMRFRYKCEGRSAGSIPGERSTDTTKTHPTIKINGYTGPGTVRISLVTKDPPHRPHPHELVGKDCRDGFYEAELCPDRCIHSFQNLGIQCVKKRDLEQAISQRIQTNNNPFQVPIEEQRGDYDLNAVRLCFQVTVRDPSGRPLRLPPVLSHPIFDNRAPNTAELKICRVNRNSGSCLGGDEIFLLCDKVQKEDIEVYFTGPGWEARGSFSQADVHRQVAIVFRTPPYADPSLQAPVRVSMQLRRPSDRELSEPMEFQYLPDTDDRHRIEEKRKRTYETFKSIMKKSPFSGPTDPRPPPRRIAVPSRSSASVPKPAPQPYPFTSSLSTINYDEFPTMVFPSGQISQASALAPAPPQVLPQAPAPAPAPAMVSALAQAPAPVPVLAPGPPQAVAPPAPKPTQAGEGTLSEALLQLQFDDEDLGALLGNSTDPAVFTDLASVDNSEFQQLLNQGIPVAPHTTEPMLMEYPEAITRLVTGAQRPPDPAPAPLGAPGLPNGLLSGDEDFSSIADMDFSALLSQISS

Activity [1]: inactive
Kdiss [2]: 5.19 10^-4/s
Activity [3]: Dose-Dependent Effect
Activity [11]: inactive
Activity [12]: Active
Activity [14]: Active
Activity [15]: Active
Rmax [18]: 29.1 RU
Ka [20]: 9.15 10^2/Ms
Activity [22]: Active
Activity [23]: Active
Activity [26]: Active
Activity [27]: Active
Activity [28]: inactive
SMILES: CCCCCCCCCCCC(=O)N[C@H]1[C@@H](OP(=O)([O-])[O-])O[C@H](CO)[C@@H](OC(=O)CCCCCCCCCCC)[C@@H]1OC(=O)CCCCCCCCCCC.[Na+].[Na+]
Activity [4]: Active
Activity [5]: Active
Activity [6]: Dose-Dependent Effect
Activity [7]: Active
Activity [8]: Active
Activity [9]: Active
fold change (FC) [10]: 20
inhibition [13]: Dose-Dependent Effect
Activity [16]: Active
Activity [17]: Non-Toxic
Activity [19]: Non-Toxic
Activity [21]: Active
Activity [24]: Active
Activity [25]: Non-Toxic
